Source: ChEMBL document CHEMBL4033795, “Design, Synthesis, and Structure-Activity Relationship Study of 2-Oxo-3,4-dihydropyrimido[4,5- d]pyrimidines as New Colony Stimulating Factor 1 Receptor (CSF1R) Kinase Inhibitors” (J Med Chem, 2018)

What was measured:
RAW264.7 [1] = assay: Downregulation of IL10 mRNA expression in mouse RAW264.7 cells after 48 hrs by qRT-PCR analysis relative to DMSO; type: functional, cell-based
Method in brief: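 RAW264.7 macrophages were treated 48 h with compound at 0.08, 0.4 or 2.0 μM, or DMSO vehicle. Total RNA was extracted with TRIzol and transcripts were quantified by qRT-PCR using gene-specific primers. Run three times, each in triplicate.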

[2] = biological target: Proto-oncogene tyrosine-protein kinase receptor Ret (Homo sapiens) (UniProt P07949); assay: Inhibition of human RET (E713 to D1014 residues) expressed in bacterial expression system at 100 nM by KINOMEscan assay relative to control
[3] = biological target: Cytoplasmic tyrosine-protein kinase BMX (Homo sapiens) (UniProt P51813); assay: Inhibition of recombinant human BMX (M1 to H675 residues) expressed in bacterial expression system at 100 nM by KINOMEscan assay relative to control
[4] = biological target: T1, Macrophage colony-stimulating factor 1 receptor (Mus musculus) (UniProt P09581); assay: Inhibition of CSF1R phosphorylation in mouse RAW264.7 cells at 80 nM preincubated for 6 hrs followed by CSF1 stimulation for 20 mins by Western blot analysis relative to control; type: cell-based
T1 sequence (whole entry): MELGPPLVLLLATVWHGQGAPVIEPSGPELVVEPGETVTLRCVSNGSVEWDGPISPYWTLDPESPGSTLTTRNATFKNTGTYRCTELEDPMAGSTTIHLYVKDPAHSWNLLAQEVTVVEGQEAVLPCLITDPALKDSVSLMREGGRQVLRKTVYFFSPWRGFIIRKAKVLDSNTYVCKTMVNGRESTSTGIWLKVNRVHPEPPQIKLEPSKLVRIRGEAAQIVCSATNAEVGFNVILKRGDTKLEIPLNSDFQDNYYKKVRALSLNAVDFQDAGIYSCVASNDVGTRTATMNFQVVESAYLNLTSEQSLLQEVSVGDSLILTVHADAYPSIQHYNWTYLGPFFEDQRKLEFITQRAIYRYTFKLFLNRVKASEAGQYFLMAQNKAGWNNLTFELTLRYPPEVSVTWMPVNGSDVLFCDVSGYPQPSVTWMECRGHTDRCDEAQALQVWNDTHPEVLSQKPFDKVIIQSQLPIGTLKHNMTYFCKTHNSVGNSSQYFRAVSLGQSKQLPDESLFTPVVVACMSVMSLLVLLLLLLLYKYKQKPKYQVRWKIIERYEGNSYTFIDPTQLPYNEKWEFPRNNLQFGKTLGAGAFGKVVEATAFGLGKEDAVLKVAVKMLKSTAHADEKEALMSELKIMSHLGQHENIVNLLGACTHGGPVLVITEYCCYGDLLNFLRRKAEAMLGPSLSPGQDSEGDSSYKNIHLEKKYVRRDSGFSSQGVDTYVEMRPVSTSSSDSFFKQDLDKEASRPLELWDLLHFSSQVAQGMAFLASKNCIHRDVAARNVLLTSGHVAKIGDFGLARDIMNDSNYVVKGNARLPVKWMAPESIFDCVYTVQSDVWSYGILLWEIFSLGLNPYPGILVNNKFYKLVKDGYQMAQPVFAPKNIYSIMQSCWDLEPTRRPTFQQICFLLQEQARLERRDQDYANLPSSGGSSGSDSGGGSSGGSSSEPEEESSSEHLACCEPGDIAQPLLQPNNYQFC
Method in brief: (§1)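 RAW264.7 cells were seeded, incubated overnight and treated 6 h with graded compound concentrations, then stimulated 20 min with CSF-1 (50 ng/mL). Lysates were run on 8−12% SDS-PAGE and immunoblotted for p-CSF1R (Tyr723), CSF1R, p-AKT, AKT and GAPDH. Bands were quantified and normalized to GAPDH. Mean ± SEM of at least three experiments.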

[5] = biological target: T1, Macrophage colony-stimulating factor 1 receptor (Mus musculus); assay: Inhibition of CSF1R phosphorylation in mouse RAW264.7 cells assessed as reduction in AKT phosphorylation at 80 nM preincubated for 6 hrs followed by CSF1 stimulation for 20 mins by Western blot analysis relative to control; type: cell-based; method in brief: as §1
RAW264.7 [6] = assay: Antimigratory activity against mouse RAW264.7 cells assessed as inhibition of human LNCaP-MDV-CM mediated macrophage migration at 5 uM after 24 hrs by crystal violet staining based transwell assay relative to control; type: functional; settings: RAW264.7, 24 h
Method in brief: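 RAW264.7 cells, (2−4) × 10^5, were placed serum-free in the upper insert of a transwell. The lower chamber held conditioned medium from LNCaP cells grown 48 h in 10% FBS RPMI 1640 with 10 μM MDV3100 or DMSO. Compound at 0.625–5.0 μM was added to the top chamber for 24 h at 37 °C. Migrated cells were fixed in methanol, stained with 0.25% crystal violet and counted in six random fields at 200×. Three independent experiments.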

[7] = biological target: Macrophage colony-stimulating factor 1 receptor (Homo sapiens, UniProt P07333); assay: Inhibition of recombinant human His-tagged CSF1R cytoplasmic domain (538 to 910 residues) expressed in baculovirus using tyr4 peptide as substrate after 1 hr by FRET-based Z'-Lyte assay
Method in brief: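 Z′-Lyte FRET assay with CSF1R or EGFR and 2 μM Tyr4 peptide substrate in 1× kinase buffer. ATP was supplied as a 100 μM solution, a stock and not the final concentration. Compounds were 3-fold serially diluted in DMSO. Reaction ran 1 h at room temperature, followed by 1 h development and a stop reagent. Phospho-peptide, no-ATP and DMSO controls were included. IC50 by curve fitting; mean of at least three independent experiments.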

Rattus norvegicus = assay: AUC (0 to infinity) in Sprague-Dawley rat at 25 mg/kg administered via oral gavage measured up to 72 hrs by LC/MS analysis; type: ADME, organism-based; parameters: dose 25 mg/kg, route oral, time infinity; settings: in vivo
Method in brief: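 Male Sprague-Dawley rats, 4–6 weeks old, acclimatised 1 week, were dosed iv at 5 mg/kg or by oral gavage at 25 mg/kg. Vehicle was 2% DMSO, 4% EtOH, 4% castor oil, 90% H2O. Blood was drawn by orbital sinus puncture from 2 min to 72 h into heparinized tubes. Plasma was assayed by LC/MS with propranolol as internal standard. Three animals per group.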

Homo sapiens = species on record: Homo sapiens; assay: Selectivity ratio of IC50 for recombinant human PDGFRbeta expressed in baculovirus to IC50 for recombinant human His-tagged CSF1R cytoplasmic domain (538 to 910 residues) expressed in baculovirus
RAW264.7 [8] = assay: Inhibition of protumorigenic potential of mouse RAW264.7 cells assessed as abrogation of human LNCAP cell growth enhancement of macrophages co-cultured for 48 hrs by CCK8 assay; type: functional, cell-based
Method in brief: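 LNCaP cells, (2−4) × 10^5, were seeded in the lower transwell chamber. After 2 h, (1−2) × 10^6 RAW264.7 cells were added in a 0.4 μm insert. Compound at 0.016–2.0 μM was added to the top chamber and cells were cocultured 48 h at 37 °C. LNCaP cells were then imaged and counted by CCK8. Run three times, each in triplicate.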

Sequence of Cytoplasmic tyrosine-protein kinase BMX (Homo sapiens) (P51813 whole entry, the tested form may be a part): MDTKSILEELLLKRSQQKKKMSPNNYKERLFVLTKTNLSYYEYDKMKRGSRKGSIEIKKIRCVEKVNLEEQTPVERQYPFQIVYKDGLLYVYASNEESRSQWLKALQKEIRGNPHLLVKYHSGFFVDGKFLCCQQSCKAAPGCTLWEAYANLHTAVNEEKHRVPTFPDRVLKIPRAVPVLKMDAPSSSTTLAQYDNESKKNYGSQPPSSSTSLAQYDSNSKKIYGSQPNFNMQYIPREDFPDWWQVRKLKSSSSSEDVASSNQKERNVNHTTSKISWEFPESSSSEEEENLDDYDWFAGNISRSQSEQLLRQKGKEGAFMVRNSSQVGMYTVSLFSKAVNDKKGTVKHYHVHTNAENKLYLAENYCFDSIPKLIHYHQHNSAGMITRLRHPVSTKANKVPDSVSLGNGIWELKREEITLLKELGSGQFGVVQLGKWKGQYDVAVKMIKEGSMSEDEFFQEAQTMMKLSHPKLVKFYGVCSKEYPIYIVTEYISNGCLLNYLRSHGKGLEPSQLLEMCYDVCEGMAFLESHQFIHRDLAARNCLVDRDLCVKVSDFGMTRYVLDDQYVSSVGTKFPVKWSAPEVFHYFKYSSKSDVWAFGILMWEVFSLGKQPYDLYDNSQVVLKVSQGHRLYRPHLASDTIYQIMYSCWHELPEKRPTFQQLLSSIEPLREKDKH
Sequence of Proto-oncogene tyrosine-protein kinase receptor Ret (Homo sapiens) (P07949 whole entry, the tested form may be a part): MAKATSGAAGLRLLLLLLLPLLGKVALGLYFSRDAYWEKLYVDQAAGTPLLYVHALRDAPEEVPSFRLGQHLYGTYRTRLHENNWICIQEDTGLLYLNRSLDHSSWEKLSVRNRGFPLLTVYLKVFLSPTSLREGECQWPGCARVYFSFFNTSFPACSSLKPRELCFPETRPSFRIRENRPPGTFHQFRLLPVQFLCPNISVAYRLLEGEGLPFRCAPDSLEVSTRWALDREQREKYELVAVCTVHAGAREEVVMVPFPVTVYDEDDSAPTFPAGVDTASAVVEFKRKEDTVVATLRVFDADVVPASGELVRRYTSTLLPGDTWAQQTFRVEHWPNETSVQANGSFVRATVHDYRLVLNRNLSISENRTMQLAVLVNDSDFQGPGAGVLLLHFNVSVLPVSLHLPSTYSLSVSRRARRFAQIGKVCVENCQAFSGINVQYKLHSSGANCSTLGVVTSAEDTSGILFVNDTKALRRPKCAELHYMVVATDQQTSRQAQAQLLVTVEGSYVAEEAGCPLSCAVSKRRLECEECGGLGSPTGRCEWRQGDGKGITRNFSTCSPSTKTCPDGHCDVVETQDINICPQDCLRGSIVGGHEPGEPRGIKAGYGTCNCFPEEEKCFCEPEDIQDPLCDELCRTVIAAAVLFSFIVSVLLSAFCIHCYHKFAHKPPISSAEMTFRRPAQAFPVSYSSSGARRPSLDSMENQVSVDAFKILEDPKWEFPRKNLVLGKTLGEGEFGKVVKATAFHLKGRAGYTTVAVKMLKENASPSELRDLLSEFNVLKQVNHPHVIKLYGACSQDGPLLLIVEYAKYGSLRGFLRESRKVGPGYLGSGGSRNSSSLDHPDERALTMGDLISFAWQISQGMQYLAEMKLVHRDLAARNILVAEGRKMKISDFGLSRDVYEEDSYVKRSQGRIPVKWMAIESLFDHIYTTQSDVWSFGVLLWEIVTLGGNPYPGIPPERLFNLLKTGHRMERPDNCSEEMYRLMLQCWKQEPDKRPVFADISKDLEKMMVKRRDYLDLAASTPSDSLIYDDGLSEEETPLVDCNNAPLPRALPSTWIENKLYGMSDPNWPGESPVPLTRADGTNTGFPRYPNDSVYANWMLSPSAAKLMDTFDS
Sequence of Macrophage colony-stimulating factor 1 receptor (P07333 whole entry, the tested form may be a part): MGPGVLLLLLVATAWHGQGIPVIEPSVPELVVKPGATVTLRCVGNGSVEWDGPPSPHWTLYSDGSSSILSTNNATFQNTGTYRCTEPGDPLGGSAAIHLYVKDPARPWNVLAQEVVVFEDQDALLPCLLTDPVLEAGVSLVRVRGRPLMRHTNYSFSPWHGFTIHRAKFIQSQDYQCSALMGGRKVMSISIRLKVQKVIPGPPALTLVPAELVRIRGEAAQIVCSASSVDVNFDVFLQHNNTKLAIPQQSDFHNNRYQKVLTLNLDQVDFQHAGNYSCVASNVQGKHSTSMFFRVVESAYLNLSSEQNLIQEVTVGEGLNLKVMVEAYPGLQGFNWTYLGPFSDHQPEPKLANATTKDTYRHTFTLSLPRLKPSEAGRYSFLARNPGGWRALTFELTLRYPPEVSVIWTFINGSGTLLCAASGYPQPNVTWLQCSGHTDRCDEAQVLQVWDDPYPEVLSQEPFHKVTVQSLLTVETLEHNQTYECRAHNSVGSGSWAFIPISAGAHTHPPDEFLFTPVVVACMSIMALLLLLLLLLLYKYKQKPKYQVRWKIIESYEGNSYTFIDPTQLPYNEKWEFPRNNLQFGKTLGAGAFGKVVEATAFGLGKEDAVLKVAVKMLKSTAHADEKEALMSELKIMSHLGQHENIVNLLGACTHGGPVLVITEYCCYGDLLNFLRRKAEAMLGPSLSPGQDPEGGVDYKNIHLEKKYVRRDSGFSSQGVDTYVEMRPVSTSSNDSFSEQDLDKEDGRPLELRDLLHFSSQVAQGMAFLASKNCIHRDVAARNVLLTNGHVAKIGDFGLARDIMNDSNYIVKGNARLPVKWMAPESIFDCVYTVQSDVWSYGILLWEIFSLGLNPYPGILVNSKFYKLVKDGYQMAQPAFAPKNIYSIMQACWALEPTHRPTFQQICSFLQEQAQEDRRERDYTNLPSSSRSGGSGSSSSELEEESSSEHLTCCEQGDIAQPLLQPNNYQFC

CCC(=O)N1CC[C@H](N2C(=O)N(c3cc(OC)ccc3Cl)Cc3cnc(Nc4ccc(N5CCN(C6COC6)CC5)c(C)c4)nc32)C1
Activity (RAW264.7 [1]): Dose-dependent effect | inhibition [2]: > 90% | inhibition [3]: > 90% | inhibition [4]: 50% | inhibition [5]: 50% | inhibition at 5 µM (RAW264.7 [6]): 90.7% | IC50 [7]: 3 nM | AUC (Rattus norvegicus): 6462 ng·h/mL | Ratio IC50 (Homo sapiens): 10 to 35 | inhibition (RAW264.7 [8]): Dose-dependent effect
